Values after ≈ are worked out from the molar mass of the structure shown.
Key:
[1] = system: Staphylococcus aureus; test: Antimicrobial activity against Staphylococcus aureus ATCC 33591 in septicemia mouse model administered intragastrically measured after 14 days; format: functional; conditions: ATCC 33591, po, 336 h
[2] = system: Staphylococcus aureus; test: Antimicrobial activity against Staphylococcus aureus ATCC 33591 in septicemia mouse model assessed as mortality of host at 20 mg/kg administered intragastrically measured after 14 days relative to control; format: functional; conditions: ATCC 33591, po, 336 h, route intragastric
Method in brief: (§1)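 Septicemia model: outbred mice inoculated i.p. with a 90–100% lethal dose (5 × 10^6 CFU/mL) in 0.5 mL brain heart infusion broth with 5% mucin. Drug in 20% DMSO given intragastrically after infection at 5, 10 or 20 mg/kg, 0.1 mL. Six mice per dose; cumulative mortality over 14 days; ED50 derived.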

[3] = system: Staphylococcus aureus; test: Antimicrobial activity against Staphylococcus aureus ATCC 33591 in septicemia mouse model assessed as mortality of host at 10 mg/kg administered intragastrically measured after 14 days relative to control; format: functional; conditions: ATCC 33591, po, 336 h, route intragastric; method in brief: as §1
[4] = system: Staphylococcus aureus; test: Antimicrobial activity against Staphylococcus aureus ATCC 33591 in septicemia mouse model assessed as mortality of host at 5 mg/kg administered intragastrically measured after 14 days relative to control; format: functional; conditions: ATCC 33591, po, 336 h, route intragastric; method in brief: as §1
[5] = Fraction unbound in CD1 mouse plasma at 2 uM by equilibrium dialysis; format: ADME, cell-free
Method in brief: (§2)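 Pooled CD-1 mouse plasma spiked to 2 µM final, equilibrium dialysis in triplicate against 100 mM PBS pH 7.4, 4 h at 37 °C with rotation; matrix-matched samples acetonitrile-precipitated, LC-MS/MS with internal standards. Unbound = free/total ×100; recovery = (free+total)/pre-dialysis ×100.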

[6] = Protein binding in CD1 mouse plasma at 2 uM by equilibrium dialysis; format: ADME, cell-free; conditions: read-out: PPB (converted)
[7] = Drug recovery in CD1 mouse plasma at 2 uM by equilibrium dialysis; format: ADME, cell-free; conditions: read-out: Drug recovery; method in brief: as §2
[8] = biological target: T1, hERG (KCNH2) (Homo sapiens, UniProt Q12809); test: Inhibition of human ERG at 1 uM
T1 sequence (Q12809 whole entry): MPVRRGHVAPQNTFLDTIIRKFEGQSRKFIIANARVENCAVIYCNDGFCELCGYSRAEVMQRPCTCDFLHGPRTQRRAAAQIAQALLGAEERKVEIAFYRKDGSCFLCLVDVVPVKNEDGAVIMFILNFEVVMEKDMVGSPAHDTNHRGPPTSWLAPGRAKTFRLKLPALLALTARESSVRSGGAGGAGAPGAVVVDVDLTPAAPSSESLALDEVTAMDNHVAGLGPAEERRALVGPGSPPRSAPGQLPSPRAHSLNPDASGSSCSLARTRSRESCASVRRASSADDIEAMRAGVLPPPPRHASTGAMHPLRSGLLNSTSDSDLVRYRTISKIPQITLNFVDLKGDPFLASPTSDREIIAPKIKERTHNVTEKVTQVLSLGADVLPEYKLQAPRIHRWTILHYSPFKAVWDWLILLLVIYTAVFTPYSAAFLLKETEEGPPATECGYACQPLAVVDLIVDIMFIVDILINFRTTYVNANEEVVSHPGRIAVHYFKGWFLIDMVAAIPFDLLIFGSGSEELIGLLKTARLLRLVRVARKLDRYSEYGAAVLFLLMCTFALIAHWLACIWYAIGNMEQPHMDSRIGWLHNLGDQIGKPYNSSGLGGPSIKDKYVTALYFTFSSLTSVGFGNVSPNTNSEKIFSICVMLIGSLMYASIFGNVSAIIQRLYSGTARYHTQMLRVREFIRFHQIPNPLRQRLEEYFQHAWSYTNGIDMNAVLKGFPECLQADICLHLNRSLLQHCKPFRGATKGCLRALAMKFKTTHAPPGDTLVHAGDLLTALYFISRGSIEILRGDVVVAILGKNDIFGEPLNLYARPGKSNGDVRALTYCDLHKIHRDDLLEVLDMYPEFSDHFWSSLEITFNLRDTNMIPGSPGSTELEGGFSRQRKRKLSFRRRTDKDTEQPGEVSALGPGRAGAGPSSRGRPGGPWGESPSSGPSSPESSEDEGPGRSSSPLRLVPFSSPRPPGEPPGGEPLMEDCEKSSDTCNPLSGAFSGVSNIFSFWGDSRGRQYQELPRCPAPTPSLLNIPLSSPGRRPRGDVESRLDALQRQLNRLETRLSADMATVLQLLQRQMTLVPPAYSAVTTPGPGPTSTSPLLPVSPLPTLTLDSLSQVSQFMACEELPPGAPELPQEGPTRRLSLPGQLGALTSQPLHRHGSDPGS

[9] = system: Staphylococcus aureus; test: Antimicrobial activity against Staphylococcus aureus after 24 hrs by broth microdilution method; format: functional
Method in brief: (§3)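 Broth microdilution following NCCLS M7-A4; ATCC strains and clinical isolates from a provincial hospital.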

[10] = system: Staphylococcus aureus; test: Antimicrobial activity against methicillin-susceptible Staphylococcus aureus after 24 hrs by broth microdilution method; format: functional; method in brief: as §3
[11] = system: Staphylococcus aureus; test: Antimicrobial activity against methicillin-resistant Staphylococcus aureus after 24 hrs by broth microdilution method; format: functional
Method in brief: (§4)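 Broth microdilution following NCCLS M7-A4, using ATCC strains and clinical isolates from a provincial hospital.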

[12] = system: Staphylococcus epidermidis; test: Antimicrobial activity against Staphylococcus epidermidis after 24 hrs by broth microdilution method; format: functional; method in brief: as §3
[13] = system: Escherichia coli; test: Antimicrobial activity against Escherichia coli isolate 1 after 24 hrs by broth microdilution method; format: functional; conditions: isolate 1, 24 h; method in brief: as §3
[14] = system: Escherichia coli; test: Antimicrobial activity against Escherichia coli isolate 2 after 24 hrs by broth microdilution method; format: functional; conditions: isolate 2, 24 h; method in brief: as §3
[15] = system: Staphylococcus aureus; test: Antimicrobial activity against Staphylococcus aureus OXFORD after 24 hrs by broth microdilution method; format: functional; method in brief: as §4
[16] = system: Staphylococcus aureus; test: Antimicrobial activity against Staphylococcus aureus WCUH29 after 24 hrs by broth microdilution method; format: functional; conditions: WCUH29, 24 h; method in brief: as §3
[17] = system: Enterococcus faecalis; test: Antimicrobial activity against Enterococcus faecalis Isolate 1 after 24 hrs by broth microdilution method; format: functional; conditions: Isolate 1, 24 h; method in brief: as §3
[18] = system: Enterococcus faecium; test: Antimicrobial activity against Enterococcus faecium X7501 after 24 hrs by broth microdilution method; format: functional; conditions: X7501, 24 h; method in brief: as §3
[19] = system: Haemophilus influenzae; test: Antimicrobial activity against Haemophilus influenzae Q1 after 24 hrs by broth microdilution method; format: functional; conditions: Q1, 24 h; method in brief: as §3
[20] = system: Haemophilus influenzae; test: Antimicrobial activity against Haemophilus influenzae H128 after 24 hrs by broth microdilution method; format: functional; conditions: H128, 24 h; method in brief: as §3
[21] = system: Haemophilus influenzae; test: Antimicrobial activity against AcrA-deficient Haemophilus influenzae H128 after 24 hrs by broth microdilution method; format: functional; conditions: H128, 24 h; method in brief: as §3
[22] = system: Moraxella catarrhalis; test: Antimicrobial activity against Moraxella catarrhalis 1502 after 24 hrs by broth microdilution method; format: functional; conditions: Moraxella catarrhalis, 1502, 24 h; method in brief: as §3
[23] = system: Streptococcus pneumoniae; test: Antimicrobial activity against Streptococcus pneumoniae 1629 after 24 hrs by broth microdilution method; format: functional; conditions: Streptococcus pneumoniae, 1629, 24 h; method in brief: as §3
[24] = system: Streptococcus pneumoniae; test: Antimicrobial activity against Streptococcus pneumoniae N1387 after 24 hrs by broth microdilution method; format: functional; conditions: N1387, 24 h; method in brief: as §3
[25] = system: Streptococcus pneumoniae; test: Antimicrobial activity against Streptococcus pneumoniae ERY2 after 24 hrs by broth microdilution method; format: functional; conditions: ERY2, 24 h; method in brief: as §3
[26] = system: Escherichia coli; test: Antimicrobial activity against Escherichia coli isolate 3 after 24 hrs by broth microdilution method; format: functional; conditions: isolate 3, 24 h; method in brief: as §3
[27] = system: Streptococcus pyogenes; test: Antimicrobial activity against Streptococcus pyogenes 1307006P after 24 hrs by broth microdilution method; format: functional; method in brief: as §3
[28] = system: Streptococcus pyogenes; test: Antimicrobial activity against Streptococcus pyogenes 1308007P after 24 hrs by broth microdilution method; format: functional; method in brief: as §3
[29] = Half life in Sprague-Dawley rat at 5 mg/kg, iv; format: ADME, organism-based; design: dose 5 mg/kg, route intravenous; conditions: in vivo
[30] = Mean residence time (0 to t) in Sprague-Dawley rat at 5 mg/kg, iv; format: ADME, organism-based; design: dose 5 mg/kg, route intravenous; conditions: in vivo
[31] = AUC (0 to t) in Sprague-Dawley rat at 5 mg/kg, iv; format: ADME, organism-based; design: dose 5 mg/kg, route intravenous; conditions: plasma
[32] = AUC (0 to infinity) in Sprague-Dawley rat at 5 mg/kg, iv; format: ADME, organism-based; design: time infinity, dose 5 mg/kg, route intravenous; conditions: plasma
[33] = Clearance in Sprague-Dawley rat at 5 mg/kg, iv; format: ADME, organism-based; design: dose 5 mg/kg, route intravenous; conditions: in vivo
[34] = Volume of distribution at steady state in Sprague-Dawley rat at 5 mg/kg, iv; format: ADME, organism-based; design: dose 5 mg/kg, route intravenous; conditions: in vivo, read-out: Vdss
[35] = Cmax in Sprague-Dawley rat at 25 mg/kg, po; format: ADME, organism-based; design: dose 25 mg/kg, route oral; conditions: in vivo
[36] = Tmax in Sprague-Dawley rat at 25 mg/kg, po; format: ADME, organism-based; design: dose 25 mg/kg, route oral; conditions: in vivo
[37] = Half life in Sprague-Dawley rat at 25 mg/kg, po; format: ADME, organism-based; design: dose 25 mg/kg, route oral; conditions: in vivo
[38] = AUC (0 to t) in Sprague-Dawley rat at 25 mg/kg, po; format: ADME, organism-based; design: dose 25 mg/kg, route oral; conditions: plasma
[39] = AUC (0 to infinity) in Sprague-Dawley rat at 25 mg/kg, po; format: ADME, organism-based; design: dose 25 mg/kg, route oral, time infinity; conditions: plasma
[40] = Mean residence time (0 to t) in Sprague-Dawley rat at 25 mg/kg, po; format: ADME, organism-based; design: dose 25 mg/kg, route oral; conditions: in vivo
[41] = Oral bioavailability in Sprague-Dawley rat at 25 mg/kg; format: ADME, organism-based; conditions: in vivo
[42] = biological target: T1, hERG (KCNH2); test: Inhibition of human ERG at 10 uM

C=C1C[C@@H](C(=O)Nc2ncc(C)s2)N(C(=O)[C@H](CCCC)CN(O)C=O)C1
ED50 [1]: 19.6 mg/kg | mortality at 20 mg/kg [2]: 50% | mortality at 10 mg/kg [3]: 66% | mortality at 5 mg/kg [4]: 83% | fraction unbound at 2 µM [5]: 0.01 | fraction unbound at 2 µM [6]: 0.01 | recovery at 2 µM [7]: 93.7% | inhibition at 1 µM [8]: -0.35% | MIC [9]: 0.25 µg/mL (≈ 0.634 µM) | MIC [10]: 0.5 µg/mL (≈ 1.27 µM) | MIC [11]: 0.0312 µg/mL (≈ 0.0791 µM) | MIC [12]: 0.0625 µg/mL (≈ 0.158 µM) | MIC [13]: 64 µg/mL (≈ 162 µM) | MIC [14]: 32 µg/mL (≈ 81.1 µM) | MIC [15]: 0.5 µg/mL (≈ 1.27 µM) | MIC [16]: 0.125 µg/mL (≈ 0.317 µM) | MIC [17]: 4 µg/mL (≈ 10.1 µM) | MIC [18]: 2 µg/mL (≈ 5.07 µM) | MIC [19]: 4 µg/mL (≈ 10.1 µM) | MIC [20]: 4 µg/mL (≈ 10.1 µM) | MIC [21]: ≤ 0.06 µg/mL | MIC [22]: ≤ 0.06 µg/mL | MIC [23]: 2 µg/mL (≈ 5.07 µM) | MIC [24]: 1 µg/mL (≈ 2.53 µM) | MIC [25]: 2 µg/mL (≈ 5.07 µM) | MIC [26]: 64 µg/mL (≈ 162 µM) | MIC [27]: 2 µg/mL (≈ 5.07 µM) | MIC [28]: 2 µg/mL (≈ 5.07 µM) | half-life [29]: 3.21 h | MRT last [30]: 2.03 h | AUC(0-t) [31]: 19800 ng·h/mL | AUC(0-inf) [32]: 19800 ng·h/mL | clearance [33]: 4.83 mL/min/kg | Vd [34]: 0.571 L/kg | Cmax [35]: 15700 ng/mL | Tmax [36]: 0.688 h | half-life [37]: 3.02 h | AUC(0-t) [38]: 58100 ng·h/mL | AUC(0-inf) [39]: 58300 ng·h/mL | MRT last [40]: 3.41 h | bioavailability [41]: 58.9% | inhibition at 10 µM [42]: -2.98%

CC(=O)NC[C@H]1CN(c2ccc(N3CCOCC3)c(F)c2)C(=O)O1 [LINEZOLID]
ED50 [1]: 11.9 mg/kg | mortality at 20 mg/kg [2]: 16% | mortality at 10 mg/kg [3]: 66% | mortality at 5 mg/kg [4]: 83% | MIC [12]: 0.5 µg/mL (≈ 1.48 µM) | MIC [13]: > 64 µg/mL | MIC [14]: > 64 µg/mL

Source: ChEMBL document CHEMBL3352487, “Synthesis, antibacterial activity, and biological evaluation of formyl hydroxyamino derivatives as novel potent peptide deformylase inhibitors against drug-resistant bacteria” (Eur J Med Chem, 2014)
